# Assay results collected from several papers.
# Lines come from different studies, so protocols differ.
# Target: Ephrin type-A receptor 8 (EPHA8, Homo sapiens, UniProt P29322)
# One construct used (P29322 1-1005): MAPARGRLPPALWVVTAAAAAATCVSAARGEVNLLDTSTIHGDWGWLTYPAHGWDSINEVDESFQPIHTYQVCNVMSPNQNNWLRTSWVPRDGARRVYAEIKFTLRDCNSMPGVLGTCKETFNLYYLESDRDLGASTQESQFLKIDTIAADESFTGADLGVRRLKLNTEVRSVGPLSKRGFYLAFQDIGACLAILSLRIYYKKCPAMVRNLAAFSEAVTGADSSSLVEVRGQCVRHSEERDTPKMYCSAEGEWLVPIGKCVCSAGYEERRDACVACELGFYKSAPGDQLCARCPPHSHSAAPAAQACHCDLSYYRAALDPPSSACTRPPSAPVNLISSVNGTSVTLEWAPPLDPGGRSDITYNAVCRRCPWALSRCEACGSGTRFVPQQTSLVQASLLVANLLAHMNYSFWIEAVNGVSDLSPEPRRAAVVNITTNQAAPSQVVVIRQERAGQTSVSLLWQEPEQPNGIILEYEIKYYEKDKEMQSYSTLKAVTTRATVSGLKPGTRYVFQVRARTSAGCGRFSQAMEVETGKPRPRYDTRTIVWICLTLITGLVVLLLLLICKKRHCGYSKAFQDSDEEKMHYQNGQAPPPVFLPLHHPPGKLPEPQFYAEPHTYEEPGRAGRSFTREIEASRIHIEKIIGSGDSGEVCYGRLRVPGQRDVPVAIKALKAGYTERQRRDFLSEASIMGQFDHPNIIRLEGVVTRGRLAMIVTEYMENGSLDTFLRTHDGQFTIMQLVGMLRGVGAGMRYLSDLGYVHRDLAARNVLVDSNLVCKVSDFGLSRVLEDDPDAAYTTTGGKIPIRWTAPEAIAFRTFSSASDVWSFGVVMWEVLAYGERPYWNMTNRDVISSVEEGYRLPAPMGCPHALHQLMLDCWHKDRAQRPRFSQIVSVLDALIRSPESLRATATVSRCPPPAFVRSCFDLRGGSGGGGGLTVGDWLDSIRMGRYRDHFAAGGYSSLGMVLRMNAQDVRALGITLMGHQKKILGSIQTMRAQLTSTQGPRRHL
SMILES,effect on,method,tested at,remaining binding
O=C(c1ccc(Nc2ncc(Cl)c(-c3ccc(Cl)s3)n2)cc1)N1CCC(N2CCCC2)CC1,binding,competition with immobilised ligand,1 µM,91%
CN(CCCC(F)(F)F)c1nccc(-c2cnn3ncccc23)n1,binding,,1 µM,93%
Cc1noc([C@H]2C[C@@H](c3ccc(C(F)(F)F)cc3)CN(C(=O)N3CCS(=O)(=O)C3)C2)n1,cell-free assay,competition with immobilised ligand,1 µM,100%
FC(F)(F)Oc1cccc(-c2cnc3ccc(-c4ccncc4)nn23)c1,cell-free assay,competition with immobilised ligand,5 µM,91%
CC1CCCN1c1nccc(-c2cnn3ncccc23)n1 (centres unmarked),binding,,1 µM,100%
CCOCCn1cc(C(=O)Nc2ccc(-n3nc(-c4cccnc4)cc3C(F)(F)F)cn2)ccc1=O,cell-free assay,competition with immobilised ligand,1 µM,84%
O=C(NCCCN1CCOCC1)c1ccc(Nc2ncc(Cl)c(-c3ccc(Cl)s3)n2)cc1,binding,competition with immobilised ligand,1 µM,95%
Nc1ncc2c(n1)-c1c([nH]c3ccc(C#CC4CC4)cc13)CCCC2,binding,competition with immobilised ligand,1 µM,89%
CCN1CCN(Cc2ccc(C(=O)Nc3ccc(C)c(Oc4ccc5c(c4)CC(=O)N5)c3)cc2C(F)(F)F)CC1,binding,competition with immobilised ligand,1 µM,82%
CC(=O)C1=C(C)N(c2cccc(C(F)(F)F)c2)C(=O)N[C@@H]1c1ccc(C#N)nc1,cell-free assay,competition with immobilised ligand,1 µM,100%
CN(C)c1ncc(F)c(-c2cnn3ncccc23)n1,binding,,1 µM,100%
Nc1c(C(=O)NCc2ccc(C(=O)NCCCC3CCCCC3)cc2)cnn1-c1ccccc1,cell-free assay,competition with immobilised ligand,0.1 µM,100%
COc1ncc2cc3ccccc3nc2c1C#N,cell-free assay,competition with immobilised ligand,5 µM,94%
F[C@@H]1CCN(c2nccc(-c3cnn4ncccc34)n2)C1,binding,,1 µM,92%
O=C(NCC1CCOCC1)c1n[nH]cc1NC(=O)c1c(F)cccc1F,binding,competition with immobilised ligand,1 µM,100%
COc1cnc(Nc2cccc(S(N)(=O)=O)c2)nc1N1CCN(c2ccccc2)C(=O)C1,binding,competition with immobilised ligand,1 µM,100%
O=c1nc(-c2ccccn2)sc2ccccc12,cell-free assay,competition with immobilised ligand,1 µM,78%
c1cnn2ncc(-c3ccnc(N4CCC45COC5)n3)c2c1,binding,,1 µM,89%
O=C(c1ccc(Nc2nccc(-c3cc4ccccc4s3)n2)cc1)N1CCC(N2CCCC2)CC1,binding,competition with immobilised ligand,1 µM,100%
CCOC(=O)c1cc2cc(-c3cc(C(=O)NCc4ccc(C(=O)O)cc4)nn3C)ccc2[nH]1,cell-free assay,competition with immobilised ligand,0.1 µM,100%
